Measured values collected from several papers.
Each line is one published result; the experiments were not run side by side.
LRRK2 G2019S: Leucine-rich repeat serine/threonine-protein kinase 2 (LRRK2, Homo sapiens, UniProt Q5S007, G2019S)
LRRK2: Leucine-rich repeat serine/threonine-protein kinase 2 (LRRK2, Homo sapiens, UniProt Q5S007)

SMILES	target	observed	action	technique	quantity	result
O=C(/C=C/c1ccc(O)c(O)c1)O[C@H](Cc1ccc(O)c(O)c1)C(=O)O	LRRK2 G2019S	enzyme activity	inhibitor	radiometric	IC50	0.496 µM
C[C@@H]1CN(c2cc(-c3nn(C)c4ccc(OC5(C)CC5)cc34)ncn2)C[C@H](C)O1	LRRK2	target engagement in cells		BRET	EC50	> 50 µM
Cc1cnc(-c2ccc(-c3ccc(NC(=O)Nc4c(F)cc(F)cc4F)cc3F)c3c2C(=O)NC3)[nH]1	LRRK2	binding		competition with immobilised ligand	Kd	0.26 µM
CN(C(=O)c1cnn2cccnc12)c1cc2c(cc1N1CCOCC1)C(=O)N(C[C@@H](F)C(C)(C)O)C2	LRRK2	target engagement in cells		BRET	EC50	> 50 µM
O=c1ccc2cc(O)c(O)cc2o1	LRRK2	enzyme activity	inhibitor	radiometric	IC50	1.73 µM
COc1cc(N2CCN(C)CC2)ccc1Nc1ncc2c(n1)N(C)c1ccccc1C(=O)N2	LRRK2	enzyme activity	inhibitor		IC50	0.07 µM
CC(=O)NC1CCN(c2ncnc3[nH]cc(-c4cccc(Cl)c4)c23)CC1	LRRK2	enzyme activity in cells	inhibitor		IC50	1.1 µM
COc1cc(N2CCN(C)CC2)ccc1Nc1ncc2c(n1)N(C)c1ccccc1C(=O)N2C	LRRK2	enzyme activity	inhibitor		IC50	0.029 µM
CC(Cc1ccc(O)c(O)c1)C(C)Cc1ccc(O)c(O)c1 (stereo not drawn)	LRRK2 G2019S	enzyme activity	inhibitor	radiometric	IC50	0.21 µM
